Data as given in ChEMBL document CHEMBL4049418, “6-OH-Phenanthroquinolizidine Alkaloid and Its Derivatives Exert Potent Anticancer Activity by Delaying S Phase Progression” (J Med Chem, 2017).

Assays:
[1] = system: A549; assay: Antiproliferative activity against human A549 cells assessed as reduction in viability after 72 hrs by SRB assay; assay type: functional, cell-based; conditions: A549, 72 h
How it was run: (§1)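 Cells seeded and dosed in triplicate for 72 h. Suspension lines (HL-60, K-562, K562/ADR, HL-60/MX2) were read by MTT: 5 mg/mL MTT stock added, 4 h at 37 °C, formazan dissolved in 10% SDS/5% isobutanol/10 mM HCl, A570. Adherent lines were read by SRB: fixed with cold 10% TCA, stained with 0.4% SRB in 1% acetic acid, A540. IC50 from four-parameter logistic fit; mean of ≥3 independent experiments.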

[2] = system: Bel-7402; assay: Antiproliferative activity against human Bel7402 cells assessed as reduction in viability after 72 hrs by SRB assay; assay type: functional, cell-based; conditions: Bel-7402, 72 h; how it was run: as §1
[3] = system: K562; assay: Antiproliferative activity against human K562 cells after 72 hrs by MTT assay; assay type: functional, cell-based; conditions: K562, 72 h; how it was run: as §1
[4] = system: K562/Adr; assay: Antiproliferative activity against human K562/ADR cells after 72 hrs by MTT assay; assay type: functional, cell-based; how it was run: as §1
[5] = Resistance factor, ratio of IC50 for human K562/ADR cells to IC50 for human K562 cells; assay type: functional
How it was run: (§2)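 72 h treatment in triplicate; suspended lines (HL-60, K-562, K562/ADR, HL-60/MX2) read by MTT (4 h, SDS/isobutanol/HCl solubilization, 570 nm); adherent KB and KB/VCR (MEM, 10% FBS) by SRB after TCA fixation (540 nm); IC₅₀ by four-parameter logistic fit, mean of ≥3 independent experiments.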

[6] = system: HL-60; assay: Antiproliferative activity against human HL60 cells after 72 hrs by MTT assay; assay type: functional, cell-based; conditions: HL-60, 72 h; how it was run: as §1
[7] = system: HL60/MX2; assay: Antiproliferative activity against human HL60/MX2 cells after 72 hrs by MTT assay; assay type: functional, cell-based; conditions: HL60/MX2, 72 h; how it was run: as §1
[8] = Resistance factor, ratio of IC50 for human HL60/MX2 cells to IC50 for human HL60 cells; assay type: functional; how it was run: as §2
[9] = system: KB; assay: Antiproliferative activity against human KB cells after 72 hrs by SRB assay; assay type: functional, cell-based; how it was run: as §1
[10] = Antiproliferative activity against human KB/VCR cells after 72 hrs by SRB assay; assay type: functional, cell-based; how it was run: as §1
[11] = Resistance factor, ratio of IC50 for human KB/VCR cells to IC50 for human KB cells; assay type: functional; how it was run: as §2
[12] = system: MRC5; assay: Antiproliferative activity against human MRC5 cells assessed as reduction in viability after 72 hrs by SRB assay; assay type: cell-based; conditions: MRC5, 72 h; how it was run: as §1
[13] = Antiproliferative activity against human MRC9 cells assessed as reduction in viability after 72 hrs by SRB assay; assay type: cell-based; conditions: MRC9, 72 h; how it was run: as §1
[14] = system: L02; assay: Antiproliferative activity against human LO2 cells assessed as reduction in viability after 72 hrs by SRB assay; assay type: cell-based; conditions: L02, 72 h; how it was run: as §1
[15] = Selectivity ratio of IC50 for human MRC5 cells to IC50 for human A549 cells
How it was run: (§3)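 SRB assay: A549 (F-12, 10% FBS) and MRC-5/MRC-9 (EMEM, 10% FBS) treated in triplicate 72 h, fixed with ice-cold 10% TCA, stained with 0.4% SRB in 1% acetic acid, absorbance 540 nm; IC₅₀ by four-parameter logistic fit, mean of ≥3 independent experiments.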

[16] = Selectivity ratio of IC50 for human MRC9 cells to IC50 for human A549 cells; how it was run: as §3
[17] = Cytotoxicity against Sprague-Dawley rat primary neuronal cells assessed as reduction in cell viability after 24 hrs by MTT assay; assay type: cell-based
[18] = Cytotoxicity against Sprague-Dawley rat primary neuronal cells assessed as reduction in cell viability at 300 nM after 24 hrs by MTT assay; assay type: cell-based; conditions: read-out: INH

Compound	IC50 [1]	IC50 [2]	other results
COc1cc2c3c(c4ccc(OCc5ccccc5)cc4c2cc1OC)CN1CCCCC1C3O (racemic)	1530 nM	917 nM	–
COc1cc2c3c(c4ccc(OCC#N)cc4c2cc1OC)CN1CCCCC1C3 (racemic)	1 to 3 nM	2.2 to 6 nM	–
COc1cc2c3c(c4ccc(OC(=O)c5cccs5)cc4c2cc1OC)CN1CCCCC1C3 (centres undefined)	115 nM	79 nM	–
COc1cc2c3c(c4ccc(O)cc4c2cc1OC)CN1CCCCC1C3 (racemic)	1.2 to 2.9 nM	3.4 to 3.5 nM	–
COc1cccc2c1C(=O)c1c(O)c3c(c(O)c1C2=O)C[C@@](O)(C(=O)CO)C[C@@H]3O[C@H]1C[C@H](N)[C@H](O)[C@H](C)O1.Cl [DOXORUBICIN HYDROCHLORIDE]	–	–	IC50 [3]: 77.7 nM; IC50 [4]: 3310 nM; Ratio IC50 [5]: 42.6
C#CCOc1ccc2c3c(c4cc(OC)c(OC)cc4c2c1)CC1CCCCN1C3 (centres undefined)	30 nM	33 nM	–
COc1cc2c3c(c4ccc(OCCOC(=O)[C@H](C)N)cc4c2cc1OC)CN1CCCCC1C3 (some centres undefined)	49 nM	47 nM	–
COc1cc2c3c(c4ccc(OC(=O)C(C)(C)C)cc4c2cc1OC)CN1CCCCC1C3 (centres undefined)	103 nM	136 nM	–
COc1cc2c3c(c4ccc(OC(=O)C5CC5)cc4c2cc1OC)CN1CCCCC1C3 (centres undefined)	30 nM	29 nM	–
COc1cc2c3c(c4ccc(OC(=O)c5ccco5)cc4c2cc1OC)CN1CCCCC1C3 (centres undefined)	52 nM	59 nM	–
COc1cc2c3c(c4ccc(OCC#N)cc4c2cc1OC)CN1CCCC[C@H]1C3	12.9 nM	25.8 nM	–
COc1cc2c3c(c4ccc(O)cc4c2cc1OC)CN1CCCCC1C3O (racemic)	12 nM	8 nM	–
Cl.Cl.O=C1c2c(O)ccc(O)c2C(=O)c2c(NCCNCCO)ccc(NCCNCCO)c21 [MITOXANTRONE HYDROCHLORIDE]	–	–	IC50 [6]: 7.2 nM; IC50 [7]: 351 nM; Ratio IC50 [8]: 48.7
COc1cc2c3c(c4ccc(OCC(N)=O)cc4c2cc1OC)CN1CCCCC1C3 (centres undefined)	16 nM	14 nM	–
COc1cc2c3c(c4ccc(OC(=O)c5cccnc5)cc4c2cc1OC)CN1CCCCC1C3 (centres undefined)	277 nM	238 nM	–
CC[C@]1(O)C[C@H]2CN(CCc3c([nH]c4ccccc34)[C@@](C(=O)OC)(c3cc4c(cc3OC)N(C=O)[C@H]3[C@@](O)(C(=O)OC)[C@H](OC(C)=O)[C@]5(CC)C=CCN6CC[C@]43[C@@H]65)C2)C1 [VINCRISTINE]	–	–	IC50 [9]: 0.2 nM; IC50 [10]: 239 nM; Ratio IC50 [11]: 1193.5
COc1cc2c3c(c4ccc(O)cc4c2cc1OC)CN1CCCC[C@H]1C3	182 nM	320 nM	–
COc1cc2c3c(c4ccc(OCC#N)cc4c2cc1OC)CN1CCCC[C@@H]1C3	0.8 nM	2.4 nM	IC50 [12]: 3.2 nM; IC50 [13]: 2.7 nM; IC50 [14]: 3.9 nM; Ratio IC50 [15]: 3 - 4; Ratio IC50 [16]: 3 - 4; inhibition (INH) [17]: Dose-dependent effect; cytotoxicity at 24 h, 0.3 µM [18]: 50%
COc1cc2c3c(c4ccc(OC(=O)C5CCCCC5)cc4c2cc1OC)CN1CCCCC1C3 (centres undefined)	191 nM	115 nM	–
CCOC(=O)COc1ccc2c3c(c4cc(OC)c(OC)cc4c2c1)CC1CCCCN1C3 (centres undefined)	458 nM	411 nM	–
COc1cc2c3c(c4ccc(OC(=O)c5cccc6nnsc56)cc4c2cc1OC)CN1CCCCC1C3 (centres undefined)	29 nM	20 nM	–
COc1cc2c3c(c4ccc(OC(C)=O)cc4c2cc1OC)CN1CCCCC1C3 (centres undefined)	22 nM	23 nM	–
